An excerpt weighted towards active compounds, which were near 1.8% of everything screened.
MC4R barr agon: MC4R agonists recruiting beta-arrestin, primary screen, cell-based, luminescence, agonist arm of biased-ligand search; U2OS MC4R beta-arrestin complementation; percent of melanotan II response, DMSO zero; 360,000 tested, 0.98% active; activation, % at 8.9 µM;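 active means activation above a per-plate cutoff, the mean activation of sample wells on that plate plus 3 SD, cut at about 8% in these data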
NOD2-RIPK2 inh: NOD2-RIPK2 binding disruptors in cells, primary screen, fluorescence, CHO cells, BLA complementation; CCF4 ratio; Receptor-interacting serine/threonine-protein kinase 2 (Homo sapiens), O43353; inhibition, % at 4.98 µM; 360,000 tested, 0.38% active; in the data active means inhibition above about 21%
TLR4-MyD88 BLA: inhibitors of TLR4-MyD88 association in cells, primary screen, cell-based, HeLa CL3-4, BLA complementation, FRET ratio; 200,000 tested, 0.18% active; HeLa CL3-4 TLR4/MyD88 BLA complementation; inhibition, % at 8.4 µM; Toll-like receptor 4 (Homo sapiens) + Myeloid differentiation primary response protein …; in the data active means inhibition above about 25%
MC4R antagonist: MC4R antagonists of cAMP signaling, primary screen, cell-based, TR-FRET, antagonist arm of biased-ligand search. Melanocortin receptor 4 (Homo sapiens), P32245. MC4R-expressing cells, MTII-stimulated cAMP, LANCE TR-FRET. inhibition, % at 6.5 µM. 360,000 tested, 0.48% active. AID 540295, 2011;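 active means inhibition above its plate's cutoff, the mean of tested wells on that plate plus 3 SD, cut at about 29% in these data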
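system = U2OS cells with stable human MC4R expression | also added = Melanotan II challenge after compound preincubation | dosing = one concentration, 6.5 µM nominal | incubation = compound 30 min, challenge 1 h, detection 1 h | measured by = TR-FRET with Eu-cAMP and labeled anti-cAMP, 671 nm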
TLR9-MyD88 block: inhibitors of TLR9-MyD88 association in cells, primary screen, cell-based, CHO, BLA complementation, fluorescence; Toll-like receptor 9 (Homo sapiens) + Myeloid differentiation primary response protein …; CCF4 FRET ratio; inhibition, % at 4.98 µM; 340,000 tested, 0.21% active; AID 504734, 2011;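 active means inhibition above the mean over all tested compounds plus 3 SD, cut at about 21% in these data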
MC4R barr ag: MC4R beta-arrestin agonists, retest, confirmation, cell-based, luminescence, U2OS | shares compounds with MC4R barr agon | U2OS MC4R beta-arrestin recruitment; scaled DMSO 0%, Melanotan II 100% | activation, % at 8.9 µM | 2,400 tested, 31% active;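 active means mean activation across replicates above the hit cutoff set in the earlier primary screen, cut at about 8% in these data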
MOR-DOR barr ag: agonists of MOR-DOR heterodimerization, counter-screen for MC4R biased agonist project, cell-based, luminescence; shares compounds with MC4R barr agon; U2OS PathHunter beta-arrestin, beta-gal luminescence; percent of deltorphin B response, DMSO zero; activation, % at 9.2 µM; 2,400 tested, 5.8% active; AID 602194, 2012;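 active means mean activation across replicates exceeds the hit threshold derived in the earlier primary screen, cut at about 18% in these data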
Target sequence (P35372 whole entry, looked up): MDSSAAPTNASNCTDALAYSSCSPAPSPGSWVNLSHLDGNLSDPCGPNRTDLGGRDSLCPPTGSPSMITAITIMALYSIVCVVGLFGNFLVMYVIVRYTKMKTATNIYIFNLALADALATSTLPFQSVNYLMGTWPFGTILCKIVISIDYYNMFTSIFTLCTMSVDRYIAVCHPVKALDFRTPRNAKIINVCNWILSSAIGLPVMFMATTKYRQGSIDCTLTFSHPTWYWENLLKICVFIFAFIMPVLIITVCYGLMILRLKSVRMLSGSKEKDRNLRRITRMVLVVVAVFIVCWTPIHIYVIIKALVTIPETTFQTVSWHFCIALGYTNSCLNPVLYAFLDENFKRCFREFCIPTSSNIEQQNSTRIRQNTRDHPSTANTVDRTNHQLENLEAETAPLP
Target sequence (P41143 whole entry, looked up): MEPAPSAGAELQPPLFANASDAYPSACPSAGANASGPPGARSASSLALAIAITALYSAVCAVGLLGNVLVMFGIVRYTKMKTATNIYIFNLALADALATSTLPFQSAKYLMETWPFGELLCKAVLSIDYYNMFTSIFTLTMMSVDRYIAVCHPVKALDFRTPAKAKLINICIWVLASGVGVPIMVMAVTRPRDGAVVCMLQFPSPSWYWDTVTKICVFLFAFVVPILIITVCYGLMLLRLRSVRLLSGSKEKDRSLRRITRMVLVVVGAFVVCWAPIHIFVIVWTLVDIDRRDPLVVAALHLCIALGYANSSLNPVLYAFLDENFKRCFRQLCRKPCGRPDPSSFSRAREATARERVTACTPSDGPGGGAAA
A number is an active result; . = inactive; / = no result given.

SMILES | MC4R barr agon | NOD2-RIPK2 inh | TLR4-MyD88 BLA | MC4R antagonist | TLR9-MyD88 block | MC4R barr ag | MOR-DOR barr ag
C[C@H](NC(=O)c1ccco1)C(=O)N1CCCC1 | . | . | / | . | . | / | /
CCN1/C(=C/c2ccc3cc(C)cc(C)c3[n+]2CC)Sc2cc(C)ccc21 | 45 | . | . | . | . | 87 | .
COc1ccc(-c2cnc3c(NC(C)=O)cc(-c4cccc(C(=O)NCCO)c4)cn23)cc1OC | . | . | / | . | / | / | /
COc1cc(-c2nnc(COc3ccc(Cl)cc3C)o2)cc(OC)c1OC | 28 | . | . | . | . | . | .
CCN1CCN(CC(=O)N2N=C(c3cccs3)CC2c2ccc(OC)c(OC)c2)C(=O)C1=O (centres undefined) | . | . | . | . | . | / | /
CCOC(=O)c1[nH]c2ccccc2c1NC(=O)c1ccc2c(c1)OCO2 | . | . | . | . | . | / | /
CCOc1cc(N2CCOCC2)c(OCC)cc1NC(=O)c1c(C)noc1C | . | . | / | . | . | / | /
COc1ccc(NC(=O)N2CCCC(C(=O)NCc3ccccc3F)C2)cc1 (centres undefined) | . | . | / | . | . | / | /
Cc1ccc(O)c(C(=O)CC(=O)c2ccccc2Cl)c1 | . | . | . | . | . | / | /
Cc1ccc(C(=O)N(Nc2nc3ccccc3s2)C(=O)c2ccc(C)cc2)cc1 | 25 | . | . | . | . | 14 | .
Cc1ccc(NC(=O)NNC(=O)c2cc3ccccc3cc2O)cc1 | 13 | . | / | . | . | 15 | .
COc1ccc(-c2cc(NC=O)c3ncc(-c4cccc(C(F)(F)F)c4)n3c2)cc1OC | 36 | . | / | . | / | 27 | .
CC(=O)Nc1ccc(N(C(=O)Cc2c[nH]c3ccccc23)C(C(=O)NC2CCCCC2)c2ccco2)cc1 (centres undefined) | . | . | . | . | . | / | /
Cc1ccc(NC(=O)Cn2cnc3ccccc32)cc1C | . | . | . | . | . | / | /
COc1cccc(-c2nc(-c3ccc(NC(=O)Cc4ccccc4OC)cc3)no2)c1 | . | . | . | . | . | / | /
CC(CC(=O)Nc1ccc2c(c1)c(=O)n(C)n2-c1ccc2ccccc2c1)C(F)(F)F (centres undefined) | 9.7 | . | / | . | / | . | .
CCOc1ccc(N/C=C/C(=O)c2ccccc2)c([N+](=O)[O-])c1 | 27 | . | . | . | . | . | .
O=C(O)/C=C/C(=O)N1CCN(c2cccc(Cl)c2)CC1 | . | . | . | . | . | / | /
O=C(NC(=S)Nc1ccc(NC(=O)c2cccs2)cc1)c1ccco1 | . | . | . | . | . | / | /
Cc1c(-c2ccc(F)cc2)nc(N)c(C#N)c1-c1ccco1 | 15 | . | . | . | . | . | .
O=C1C(=Cc2ccc(Cl)cc2)Cc2ccccc21 | / | . | / | / | / | / | /
O=C(Cc1coc2ccc3ccccc3c12)Nc1nnc(C2CC2)s1 | 27 | . | . | . | . | 9.5 | .
O=c1[nH]c(CSc2nnc(Nc3ccccc3)s2)nc2ccccc12 | 9.7 | . | / | . | . | . | .
COc1ccc(-c2oc3ccc(-c4ccc(OC)nc4)cc3c2C#CC2(O)CCCCC2)cc1 | 13 | . | / | . | . | 11 | .
CCN=C1SC(CC(=O)Nc2sc3c(c2C#N)CCCC3)C(=O)N1CC (centres undefined) | 12 | . | . | . | . | . | .
SMILES | MC4R barr agon | NOD2-RIPK2 inh | TLR4-MyD88 BLA | MC4R antagonist | TLR9-MyD88 block | MC4R barr ag | MOR-DOR barr ag
Cc1cc(C)c2cc(C#N)c(NCCCN)nc2c1 | / | . | / | / | / | / | /
C=CCN(CC=C)S(=O)(=O)c1ccc(NC(=S)NC(=O)/C=C/c2ccccc2)cc1 | 19 | . | . | . | . | . | .
O=C(Cn1cc(S(=O)(=O)Cc2ccccc2)c2ccccc21)Nc1ccccc1 | 9.7 | . | . | . | . | . | .
COc1ccc(-c2cnc3c(NC(C)=O)cc(-c4ccccc4OC)cn23)cc1OC | 22.1 | . | / | . | / | 25.2 | .
Cc1ccc(C)c(Cn2cnc3c(nnn3-c3ccc(F)cc3)c2=O)c1 | 13 | . | . | . | . | . | .
COc1ccc(C(=O)CSc2nnc(-c3cc(C)cc(C)c3)o2)cc1 | 9.8 | . | . | . | . | . | .
Cc1cc(C)nc(Nc2n[nH]c(COc3ccc4ccccc4c3)n2)n1 | 16 | . | . | . | . | . | .
Cc1cc(OCC(=O)NCCCn2ccnc2)c2c(C)c(C)c(=O)oc2c1 | . | . | / | . | . | / | /
COc1ccc(-c2cc(NC(C)=O)c3ncc(-c4ccc(OC)c(OC)c4)n3c2)cc1OC | 14.6 | . | / | . | / | 22.8 | .
COc1cc(/C=C2/C(=N)N3C=CSC3=NC2=O)ccc1OCCCOc1ccccc1C | 17 | . | . | . | . | 12 | .
COc1ccc(Cn2c(SCc3ccc(C)cc3)nc3cc(OC)c(OC)cc3c2=N)cc1Cl | 28 | . | . | . | . | . | 19
COc1cc(OC)cc(C(=O)OCC(=O)NC(c2ccccc2)c2ccccc2)c1 | 13 | . | / | . | . | . | .
CC1=CC2=NC(=O)/C(=C\c3cccn3CCOc3ccc(C)c(C)c3)C(=N)N2O1 | 14 | . | . | . | . | . | .
O=C1CSc2ccc(C(=O)Nc3cccc(S(=O)(=O)Nc4ccc(Br)cc4)c3)cc2N1 | 10.9 | . | . | . | . | . | .
O=C(NC(=S)Nc1ccccc1)c1ccc(-c2ccccc2)cc1 | . | . | . | . | . | / | /
O=C(CCNS(=O)(=O)c1ccc(Cl)cc1)Nc1ccncc1 | . | . | / | . | . | / | /
Cc1ccccc1-c1cc(C(=O)O)n(CC2CC(c3cccnc3)=NO2)n1 (centres undefined) | . | . | / | . | . | / | /
O=C(CSc1ncnc2c1oc1ccccc12)c1cccs1 | 13 | . | . | . | . | . | .
CCCCCNCC(=O)Nc1cccc(C(=O)Nc2cccc(C(F)(F)F)c2)c1 | 15 | . | . | . | . | 16 | .
CCCCC(CC)Cn1c(N)c(C#N)c2nc3ccccc3nc21 (centres undefined) | 16.6 | . | . | . | . | 18.8 | .
COc1cc(OC)cc(C(=O)NC(c2ccccc2)c2ccccc2)c1 | . | . | / | . | . | / | /
COc1ccc(N2CCN(C(=O)c3ccc(Br)o3)CC2)cc1 | . | . | / | . | . | / | /
CC1Sc2ccc(C(=O)NCc3cccc(C(F)(F)F)c3)cc2NC1=O (centres undefined) | . | . | / | . | . | / | /
CN(C)/C=N/c1ncn(-c2ncc(C(F)(F)F)cc2Cl)n1 | . | . | . | . | . | / | /

Bioassay records: PubChem BioAssay, The Scripps Research Institute Molecular Screening Center
